Data published in ChEMBL document CHEMBL1156229, “Pharmacophore development and application toward the identification of novel, small-molecule autotaxin inhibitors” (J Med Chem, 2010).
pIC50: −log10 of the molar value. Activity calls are given as the source filed them. The rule behind the calls is not given here.

How the values were obtained:
Autotaxin [1] = molecular target: T1, Autotaxin (Homo sapiens, UniProt Q13822); assay: Inhibition of human recombinant C-terminal FLAG-tagged autotaxin expressed in baculovirus-infected Sf9 cells assessed as FS-3 hydrolysis at 10 uM relative to control
How it was run: (§1)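 Single-dose screen: inhibitor 10 μM final, purified recombinant human ATX 8.3 nM, FS-3 1 μM, fatty acid free BSA 30 μM in Tris pH 8 buffer (1 mM MgCl2, 1 mM CaCl2, 3 mM KCl, 140 mM NaCl), 37 °C. Fluorescence (ex 485/em 538) read every 2 min; percent activity vs vehicle after no-ATX subtraction at 1 h; mean ± SD of three wells.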

Autotaxin [2] = molecular target: T1, Autotaxin; assay: Inhibition of human recombinant C-terminal FLAG-tagged autotaxin expressed in baculovirus-infected Sf9 cells assessed as FS-3 hydrolysis
How it was run: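 Dose response: final inhibitor 30, 10, 3, 1, 0.3, 0.1, 0.03 μM, plus 0.01 and 0.003 μM for some compounds; purified human ATX 8.3 nM, 1 μM FS-3, 30 μM fatty acid free BSA, Tris pH 8 buffer, 37 °C. Fluorescence ex 485/em 538 every 2 min; percent activity vs vehicle at 1 h after no-ATX background subtraction; mean of three wells.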

Autotaxin [3] = molecular target: T1, Autotaxin; assay: Inhibition of human recombinant C-terminal FLAG-tagged autotaxin expressed in baculovirus-infected Sf9 cells using lysophosphatidylcholine as substrate assessed as choline release by Amplex red reagent assay
How it was run: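 LPC 16:0 100 μM with purified human ATX 8.3 nM and inhibitor 10 μM final, 30 μM fatty acid free BSA, 50 mM Tris/5 mM CaCl2 pH 7.4, 37 °C. Choline detected by choline oxidase 0.1 U/mL, HRP 1 U/mL, Amplex Red 10 μM; fluorescence ex 560/em 590 every 2 min, percent of vehicle at 1 h after no-ATX subtraction; mean ± SD of three wells.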

Autotaxin [4] = molecular target: T1, Autotaxin; assay: Inhibition of autotaxin at 10 uM; how it was run: as §1

| SMILES | inhibition (Autotaxin [1]) [%] | pIC50 (Autotaxin [2]) | pIC50 (Autotaxin [2]; sf9) | inhibition (Autotaxin [3]) | inhibition (Autotaxin [4]) [%] |
| --- | --- | --- | --- | --- | --- |
| Cc1cc(-c2ccc(/N=N/c3c(N)c(S(=O)(=O)O)cc4cc(S(=O)(=O)O)ccc34)c(C)c2)ccc1/N=N/c1cc(S(=O)(=O)O)c2ccccc2c1N | 68 | 4.87 | – | – | – |
| O=S(=O)([O-])c1cccc2c1c(Nc1ccccc1)cc1c2nc2cc(S(=O)(=O)O)c(Nc3ccccc3)cc2[n+]1-c1ccccc1 | 51 | 5.03 | – | – | – |
| O=S(=O)(O)c1ccc(-c2c3nc(c(-c4ccc(S(=O)(=O)O)cc4)c4ccc([nH]4)c(-c4ccc(S(=O)(=O)O)cc4)c4ccc([nH]4)c(-c4ccc(S(=O)(=O)O)cc4)c4nc2C=C4)C=C3)cc1 [TETRAPHENYLPORPHINE TETRASULFONIC ACID] | 61 | – | 5.11 | – | – |
| COc1cc(/N=N/c2c(S(=O)(=O)O)cc3cc(NC(=O)Nc4ccc5c(O)c(/N=N/c6ccc7cc(S(=O)(=O)O)ccc7c6)c(S(=O)(=O)O)cc5c4)ccc3c2O)c(C)cc1N | 70 | 4.86 | – | – | – |
| Cc1cc(/C(=C2C=C/C(=N\c3ccc(S(=O)(=O)O)cc3)C=C\2)c2ccc(Nc3ccc(S(=O)(=O)O)cc3)cc2)cc(S(=O)(=O)O)c1N | 55 | 5.06 | – | – | – |
| Nc1ccc(C(=O)Nc2ccc(C(=O)Nc3ccc4c(O)cc(S(=O)(=O)O)cc4c3)cc2)cc1 | 40 | – | – | Active | – |
| O=C(Nc1ccc2cc(S(=O)(=O)O)ccc2c1)c1ccc(/N=N/c2c(S(=O)(=O)O)cc3cc(S(=O)(=O)O)cc(NC(=O)c4ccccc4)c3c2O)cc1 | 72 | 5.05 | – | – | – |
| Cc1ccc(/N=N/c2c(S(=O)(=O)O)cc3cc(NC(=O)Nc4ccc5c(O)c(/N=N/c6ccc7cc(S(=O)(=O)O)ccc7c6)c(S(=O)(=O)O)cc5c4)ccc3c2O)c(C)c1 | 67 | 4.73 | – | – | – |
| O=C(Nc1ccc(C(=O)Nc2cc(S(=O)(=O)O)cc3cccc(S(=O)(=O)O)c23)cc1)Nc1ccc(C(=O)Nc2cc(S(=O)(=O)O)cc3cccc(S(=O)(=O)O)c23)cc1 | -5 | – | – | Active | – |
| COc1cc(NC(=O)c2ccc(NC(=O)c3ccc(N)cc3)cc2)c(OC)cc1/N=N/c1cc(C)c(/N=N/c2cc(S(=O)(=O)O)c3cccc(S(=O)(=O)O)c3c2)cc1C | 53 | 5.12 | – | – | – |
| Cc1c(N)cc(S(=O)(=O)O)c(/N=N/c2ccc(-c3ccc(/N=N/c4c(S(=O)(=O)O)cc5cc(S(=O)(=O)O)c(/N=N/c6cccc([N+](=O)[O-])c6)c(N)c5c4O)cc3)cc2)c1N | 68 | 5.23 | – | – | – |
| O=S(=O)(O)c1cc(O)c2ccc(Nc3ccc4c(O)cc(S(=O)(=O)O)cc4c3)cc2c1 | 11 | – | – | Active | – |
| Nc1c(/N=N/c2ccc(-c3ccc(/N=N/c4c(S(=O)(=O)O)cc5cc(S(=O)(=O)O)c(/N=N/c6ccccc6)c(O)c5c4N)cc3)cc2)ccc2c(S(=O)(=O)O)cccc12 | 75 | 5.62 | – | – | – |
| Cc1ccc(C)c(/N=N/c2c(S(=O)(=O)O)cc3cc(NC(=O)Nc4ccc5c(O)c(/N=N/c6ccc7cc(S(=O)(=O)O)ccc7c6)c(S(=O)(=O)O)cc5c4)ccc3c2O)c1 | 65 | 4.81 | – | – | – |
| COc1c(C=O)c(O)cc2c1C(=O)c1ccccc1C2=O | – | – | – | – | 70 |
| Nc1ccc2cc(S(=O)(=O)O)cc(O)c2c1/N=N/c1ccc(NC(=O)c2ccc(C(=O)Nc3ccc(/N=N/c4c(N)ccc5cc(S(=O)(=O)O)cc(O)c45)c(S(=O)(=O)O)c3)cc2)cc1S(=O)(=O)O | 52 | 5.01 | – | – | – |
| COc1ccccc1/N=N/c1c(S(=O)(=O)O)cc2cc(NC(=O)Nc3ccc4c(O)c(/N=N/c5c(N)ccc6cc(S(=O)(=O)O)ccc56)c(S(=O)(=O)O)cc4c3)ccc2c1O | 84 | 4.94 | – | – | – |

| SMILES | inhibition (Autotaxin [1]) [%] | pIC50 (Autotaxin [2]) | pIC50 (Autotaxin [2]; sf9) | inhibition (Autotaxin [3]) | inhibition (Autotaxin [4]) [%] |
| --- | --- | --- | --- | --- | --- |
| CC1=NN(c2ccc(/C=C/c3ccc(NC(=O)Nc4ccc(/C=C/c5ccc(N6N=C(C)C(/N=N/c7ccccc7C(=O)O)C6=O)cc5S(=O)(=O)O)c(S(=O)(=O)O)c4)cc3S(=O)(=O)O)c(S(=O)(=O)O)c2)C(=O)C1/N=N/c1ccccc1C(=O)O (stereo not drawn) | 13 | – | – | Active | – |
| Nc1ccc2cc(S(=O)(=O)O)cc(O)c2c1/N=N/c1ccc(-c2ccc(/N=N/c3c(S(=O)(=O)O)cc4cc(S(=O)(=O)O)c(/N=N/c5ccc([N+](=O)[O-])cc5)c(N)c4c3O)cc2)cc1 | 57 | 4.76 | – | – | – |
| CCn1cc(C(=O)O)c(=O)c2cnc(N3CCN(C(=S)Nc4cc(Cl)cc(Cl)c4)CC3)nc21 | – | – | – | – | 100 |
| COc1cc(/N=N/c2cc(S(=O)(=O)O)cc3cc(S(=O)(=O)O)cc(O)c23)c(C)cc1/N=N/c1c(S(=O)(=O)O)cc2cc(Nc3ccccc3)ccc2c1O | 53 | 4.42 | – | – | – |
| Nc1ccc2cc(S(=O)(=O)O)c(/N=N/c3ccc(-c4ccc(/N=N/c5c(S(=O)(=O)O)cc6cc(S(=O)(=O)O)c(/N=N/c7cccc([N+](=O)[O-])c7)c(N)c6c5O)cc4)cc3)c(O)c2c1 | 65 | 4.55 | – | – | – |
| CC(=O)Nc1ccc(/C=C/c2ccc(NC(=O)Nc3ccc(/C=C/c4ccc(NC(C)=O)cc4S(=O)(=O)O)c(S(=O)(=O)O)c3)cc2S(=O)(=O)O)c(S(=O)(=O)O)c1 | 49 | 4.64 | – | – | – |
| O=[As](O)(O)c1ccc(Cc2ccc([As](=O)(O)O)cc2)cc1 | – | – | – | – | 98 |
| COc1cc(/N=N/c2ccc3cc(S(=O)(=O)O)cc(S(=O)(=O)O)c3c2)ccc1/N=N/c1ccc(NC(=O)c2ccc(NC(=O)c3ccccc3)cc2)cc1C | 77 | 5.77 | – | – | – |
| Nc1c(S(=O)(=O)O)cc2cc(S(=O)(=O)O)ccc2c1/N=N/c1ccc(-c2ccc(/N=N/c3c(N)c(S(=O)(=O)O)cc4cc(S(=O)(=O)O)ccc34)c(S(=O)(=O)O)c2)cc1 | 51 | 4.90 | – | – | – |
| Cc1ccccc1/N=N/c1c(S(=O)(=O)O)cc2cc(NC(=O)Nc3ccc4c(O)c(/N=N/c5ccc6cc(S(=O)(=O)O)ccc6c5)c(S(=O)(=O)O)cc4c3)ccc2c1O | 71 | 4.94 | – | – | – |
| Cc1cccc(/N=N/c2c(S(=O)(=O)O)cc3cc(NC(=O)Nc4ccc5c(O)c(/N=N/c6ccc7cc(S(=O)(=O)O)ccc7c6)c(S(=O)(=O)O)cc5c4)ccc3c2O)c1 | 80 | 4.92 | – | – | – |
| O=C(Nc1ccc(/C=C/c2ccc(NC(=O)c3cc(S(=O)(=O)O)c4cccnc4c3O)cc2S(=O)(=O)O)c(S(=O)(=O)O)c1)c1cc(S(=O)(=O)O)c2cccnc2c1O | 53 | 5.13 | – | – | – |
| O=C(Nc1cc(S(=O)(=O)O)cc2cc(S(=O)(=O)O)c(/N=N/c3cc(Nc4nc(O)nc(Nc5ccc(S(=O)(=O)O)cc5)n4)ccc3S(=O)(=O)O)c(O)c12)c1ccccc1 | 76 | 5.14 | – | – | – |
| COc1ccccc1/N=N/c1c(S(=O)(=O)O)cc2cc(NC(=O)Nc3ccc4c(O)c(/N=N/c5ccc(S(=O)(=O)O)cc5C)c(S(=O)(=O)O)cc4c3)ccc2c1O | 59 | 4.74 | – | – | – |
| O=C(Nc1ccc2c(O)c(/N=N/c3ccccc3)c(S(=O)(=O)O)cc2c1)Nc1ccc2c(O)c(/N=N/c3ccc4cc(S(=O)(=O)O)ccc4c3)c(S(=O)(=O)O)cc2c1 | 61 | 4.72 | – | – | – |
| CC(=O)Nc1cc(/N=N/c2ccc(NC(=O)c3ccc(N)cc3)cc2C)c(S(=O)(=O)O)cc1/N=N/c1ccc(/N=N/c2ccc(S(=O)(=O)O)cc2)cc1 | 74 | 5.27 | – | – | – |
